# Screening data as filed in PubChem BioAssay.
# Rows were chosen to be rich in hits. Some 1.8% of all compounds tested hit in one or more screens of this group.
# core dimer inh: blocks dimerization of HCV core protein; TR-FRET GST/Flag-core106 dimerization, 1536-well; inhibition, % at 5 µM; hit rate 0.33% among 300,000; AID 1899;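 active = inhibition above the mean of all tested compounds plus 3 SD, set per screening campaign, cut at about 45% in these data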
#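 System – GST-tagged and Flag-tagged HCV core protein residues 1-106 · Repeats – one well for each compound · Technique – TR-FRET 671 and 617 nm emission · Doses – one concentration, 5 µM, in 0.5% DMSO · Times – 4 h, 22.5 °C incubation · Also added – Eu donor and XL665 acceptor anti-tag antibodies · Measure – percent inhibition of core106 dimerization signal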
# eIF4H FP inh: inhibitors of RNA binding by human eIF4H | eIF4H fluorescence polarization binding assay | inhibition, % at 35 µM | hit rate 0.94% among 290,000 | AID 2012;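 note: calls also rest on retests at 20 µM and on dose response follow-up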
# MLLE-PAM2 inh: blocks PAM2 peptide binding to the PABP1 MLLE domain; GST-MLLE / FITC-PAM2 fluorescence polarization; inhibition, % at 20 µM; hit rate 0.36% among 360,000; in the data active = inhibition above about 35%, passing the limit was not always enough;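 note: plate controls were DMSO wells with GST-MLLE for no effect and wells lacking GST-MLLE protein for full effect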
# eIF4E-4G inh: inhibitors of eIF4E and eIF4G interaction in translation initiation. P63073+Q04637. TR-FRET eIF4E-eIF4GI(517-606) binding, 2 h. inhibition, % at 21.7 µM. hit rate 0.37% among 220,000. AID 782;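 active = inhibition above about 30%, limit read from the data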;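 note: 0% = full FRET control wells and 100% = background wells lacking eIF4GI fragment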
# PABP FP inh: blocks human PABP binding to poly(A) RNA; P11940; fluorescence polarization; calls only at 35 µM; hit rate 1% among 290,000; AID 2014;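 note: calls also rest on retests at 20 µM and on dose response follow-up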
# UBC9 SUMO inh: inhibitors of human SUMOylation (UBC9); P63279; HTRF SUMOylation assay, SAE1/SAE2 + UBC9, in vitro; inhibition, % at 35 µM; hit rate 0.36% among 290,000; AID 2006; in the data active = inhibition above about 50%, passing the limit was not always enough; inconclusive = no clear call, values can overlap the other calls
# Numbers without * were called inactive; i = inactive; ? = inconclusive; / = not tested or not shown; + = active, no number; [ ] = another dose, or the depositor's remark. Unless noted, the rule behind the calls is not given here.
SMILES,core dimer inh,eIF4H FP inh,MLLE-PAM2 inh,eIF4E-4G inh,PABP FP inh,UBC9 SUMO inh
Cc1ccc(CNC(=O)CCS(=O)(=O)c2ccc(Br)cc2)cc1,/,87.7,-10.1,3.5,i,-14.6
O=C(O)CN1C(=O)c2cccc3c(Br)ccc1c23,1.9,-0.4,4.1,/,i,16.8
O=C(NNC(=O)c1ccccc1F)c1cccc(-n2cccc2)c1,53.1*,/,-15.1,/,/,/
O=C(CCS(=O)(=O)c1ccc(Br)cc1)NCCC1=CCCCC1,4.5,64.4*,-0.3,/,i,1.8
COc1ccc(NS(=O)(=O)c2ccc(N3CCCC3)c(NC(=S)Nc3ccc(SC(F)F)cc3)c2)cc1,16.2,-12.3,40.3*,-0.6,i,-1.7
O=C(Nc1ccc(F)cc1)c1cccc(N2C(=O)C3C4C=CC(C5CC45)C3C2=O)c1 (stereo not drawn),-1.6,0.0,10.1,/,i,-0.6
O=C(Nc1ccccc1Cc1ccccc1)c1ccccc1NS(=O)(=O)c1ccc(Cl)s1,17.0,2.9,-0.5,5.1,i,58.5*
COc1cc(/C=C2\SC(=S)N(CCCCC(=O)O)C2=O)ccc1OS(=O)(=O)c1ccc(C)cc1,15.4,/,-2.4,/,/,/
Cc1ccc(S(=O)(=O)/N=C(/Nc2ccc3[nH]c(=O)[nH]c3c2)c2ccc(F)cc2)cc1,4.7,-4.2,7.6,-5.3,i,4.4
O=c1c2c3c(sc2[nH]c(=S)n1Cc1ccco1)CCC3,48.1*,81.3*,5.0,29.5,+,41.2
O=c1[nH]c2cc3c(cc2cc1CN(Cc1nnnn1CC1CCCO1)C1CCCC1)OCO3 (stereo not drawn),12.2,75.5,64.5*,2.3,+,45.2
O=C(CS(=O)(=O)c1c[nH]c2ccccc12)N1CCc2ccccc21,-11.3,-2.1,3.8,3.5,i,6.3
Cc1ccc(S(=O)(=O)c2cc3ccccc3oc2=O)cc1,1.8,4.7,-75.1,12.7,i,3.4
CCCN1C(=O)/C(=c2\s/c(=C3\C=Cc4ccccc4N3CC)c(=O)n2-c2ccccc2)SC1=S,-7.4,5.3,/,5.6,i,8.2
N#C/C(=N\Nc1ccc(S(=O)(=O)N2CCCCCC2)cc1)C(N)=S,9.8,-0.3,42.5*,-3.5,i,1.3
Cc1sc(NC(=O)Cn2nc(C(F)(F)F)cc2C)c(C(=O)OC(C)C)c1C,-3.2,4.7,2.6,31.0*,i,2.3
COC(=O)\C(C(C)=O)=C(/C=C/C=C/C=C/N(C)C)N(C)C,41.8,90.1*,2.7,6.9,+,26.4
Nc1[nH]c(=O)[nH]c(=O)c1N=Cc1ccccc1,/,/,68.4*,/,/,/
O=S(=O)(c1ccc(NC(=S)N/N=C/c2c3ccccc3cc3ccccc23)cc1)N1CCOCC1,55.9*,10.9,-41.5,-0.3,i,8.0
COc1ccccc1CNC(=O)C1CC(c2ccccc2[N+](=O)[O-])=NO1 (stereo not drawn),-2.5,54.3,14.1,-2.8,+,23.0
Cc1c(Br)cc(C(=O)NCc2ccco2)c(C)c1C,48.5*,23.7,3.3,-3.9,i,20.5
O=C(CCC1CCN(C(=O)c2ccccc2Cl)CC1)NCc1ccc(F)cc1,5.8,-6.7,5.5,/,i,-2.8
NS(=O)(=O)c1ccc(NC(=O)COC(=O)c2ccc3c(c2)OCCO3)cc1,-0.9,+,21.1,1.0,+,14.8
Cc1ccc(S(=O)(=O)N2CCN(CCOc3ccccc3)CC2)cc1,/,/,-5.7,/,/,/
Cc1c(C(=O)Nc2ccccc2N2CCN(C)CC2)oc2ccc(F)cc12,/,/,-6.9,/,/,/
SMILES,core dimer inh,eIF4H FP inh,MLLE-PAM2 inh,eIF4E-4G inh,PABP FP inh,UBC9 SUMO inh
COc1ccc(C2c3cc(OC)c(OC)cc3CCN2C(=O)c2ccccc2)cc1OC (stereo not drawn),11.1,-5.8,13.4,/,i,16.4
CCC(NC(=O)Cc1c(C)c2cc3c(cc2oc1=O)OC(C)(C)CC3)C(=O)O (stereo not drawn),-7.8,-4.1,2.8,/,i,22.1
O=C(N/N=C/c1sc(=O)[nH]c1-[n+]1ccccc1)c1ccccc1[O-],-1.4,39.7,61.2*,0.9,i,22.1
COc1cccc2sc3ccc(NCc4ccc5c(c4)OCO5)cc3c(=O)c12,3.3,52.5*,8.2,/,i,21.3
O=c1c2cc(N3CCOCC3)ccc2[nH]c(=S)n1Cc1ccccn1,1.5,37.2*,-28.4,8.2,+,55.4*
C=C1c2cccc(O)c2C(O)=C2C(=O)[C@]3(O)C(O)=C(C(N)=O)C(=O)[C@@H](N(C)C)[C@@H]3[C@@H](O)[C@H]12,-7.7,107.0*,24.9,6.0,+,92.8*
O=Cc1ccc(N2Cc3ccccc3C2)cc1,38.7,-2.2,3.4,/,i,-4.5
CCC(SCC(=O)OC)C(=O)Nc1nnc(C(C)C)s1 (stereo not drawn),-4.5,-3.1,39.4*,-5.3,i,-4.1
CCOc1ccccc1NC(=S)NNS(=O)(=O)c1c(C)cc(C)cc1C,1.5,-0.1,41.3*,-0.2,i,-6.6
COc1ccc(C2=CC(=O)C=CC2=O)cc1,/,-4.3,/,40.6*,i,12.2
COc1ccccc1NC(=O)c1c(NC(=O)c2ccco2)sc2c1CCC2,34.9,-3.0,-9.9,-12.9,i,30.1
CCOc1ccc(-n2c(N)c(C(=O)NCc3ccco3)c3nc4ccccc4nc32)cc1,43.0,10.8,-19.5,-1.5,i,19.3
Nc1c(C(=O)NCc2ccccc2)c2nc3ccccc3nc2n1CCCN1CCOCC1,-12.3,5.1,-4.3,-0.5,i,98.5*
N#Cc1cccc(NC(=O)CSc2ccc3c4c(cccc24)C(=O)c2ccccc2-3)c1,66.5*,126.5,102.9,4.2,i,11.0
O=C(/C=C/c1ccco1)N/C(=C\c1ccco1)C(=O)NCCc1nc2ccccc2[nH]1,0.1,77.0*,-2.9,4.6,+,35.9
O=C1c2ccccc2C(=O)C12OC2c1cccc2ccccc12 (stereo not drawn),-22.0,-3.1,27.3,-1.8,i,95.8*
O=C(NC1CCCCCCC1)C1CCN(S(=O)(=O)N2CCCC2)CC1,-3.5,-8.5,4.7,58.4*,i,14.4
O=C1Nc2ccccc2C1C(C[N+](=O)[O-])c1ccccc1 (stereo not drawn),-3.3,3.4,8.6,/,i,1.7
COc1cccc2c1C(=O)c1c(O)c3c(c(O)c1C2=O)C[C@@](O)(C(=O)CO)C[C@@H]3O[C@H]1C[C@H](N)[C@H](O)[C@H](C)O1,-14.8,?,154.7,50.4*[fluorescence artefact?],i,25.9
COc1ccc(CC(=O)OCC(=O)c2ccc(F)cc2)cc1,/,/,-2.3,/,/,/
CCOC(=O)/C=C1\SCC(=O)N1CC(O)CN1C(=O)CS/C1=C\C(=O)OCC,-2.1,?,-10.9,-1.2,+,22.7
COc1ccc(C2=NOC(C)(c3nnc(-c4ccccc4)o3)C2)cc1 (stereo not drawn),-4.1,/,-3.3,/,/,/
CCCCN1C(=O)C(O)=C(C(C)=O)C1c1ccccc1[N+](=O)[O-] (stereo not drawn),1.0,-1.0,-0.1,-0.3,i,23.9
O=C1/C(=C/c2ccco2)SC(=S)N1CC1CCCO1 (stereo not drawn),16.6,74.4*,5.2,14.6,i,32.0
O=C1CNC(=O)c2cc(Cl)ccc2N1,/,/,4.4,/,/,/
